Key:
[1] = target: Sigma non-opioid intracellular receptor 1 (Cavia porcellus, UniProt Q60492); assay: Displacement of [3H](+)-pentazocine from sigma 1 receptor in guinea pig brain cortex membranes after 120 mins by scintillation counting analysis; format: cell membranes, Membrane
In short: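 Male guinea pig cortex membranes in 10 mM Tris-HCl/0.32 M sucrose pH 7.4, 5.0 mg/well original wet weight; [3H](+)-pentazocine 3 nM final; inhibitor serial dilutions in 30% DMSO vehicle, triplicate; 120 min at RT; nonspecific with 10 μM PRE084 or (+)-pentazocine.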

[2] = Selectivity ratio of Ki for sigma 1 receptor in guinea pig brain cortex membranes to Ki for DAT in Sprague-Dawley rat striatum membranes; format: cell membranes
Rattus norvegicus = organism: Rattus norvegicus; assay: Selectivity ratio of Ki for SERT in Sprague-Dawley rat midbrain membranes to Ki for DAT in Sprague-Dawley rat striatum membranes
[3] = target: Sodium-dependent serotonin transporter (Rattus norvegicus, UniProt P31652); assay: Displacement of [3H]citalopram from SERT in Sprague-Dawley rat midbrain membranes incubated for 60 mins by microbeta scintillation counting method; format: cell membranes, Membrane
[4] = target: Sodium-dependent dopamine transporter (Rattus norvegicus, UniProt P23977); assay: Displacement of [3H]WIN35428 from DAT in Sprague-Dawley rat striatal membranes incubated for 120 mins by microbeta scintillation counting method; format: cell membranes, Striatum, Membrane
D(4) dopamine receptor = target: T1, D(4) dopamine receptor (Homo sapiens, UniProt P21917); assay: Displacement of [3H]-N-methylspiperone from human D4.4 receptor expressed in HEK293 cell membranes measured after 60 mins by microbeta scintillation counting method; parameters: species or system Membrane
T1 sequence (P21917 whole entry): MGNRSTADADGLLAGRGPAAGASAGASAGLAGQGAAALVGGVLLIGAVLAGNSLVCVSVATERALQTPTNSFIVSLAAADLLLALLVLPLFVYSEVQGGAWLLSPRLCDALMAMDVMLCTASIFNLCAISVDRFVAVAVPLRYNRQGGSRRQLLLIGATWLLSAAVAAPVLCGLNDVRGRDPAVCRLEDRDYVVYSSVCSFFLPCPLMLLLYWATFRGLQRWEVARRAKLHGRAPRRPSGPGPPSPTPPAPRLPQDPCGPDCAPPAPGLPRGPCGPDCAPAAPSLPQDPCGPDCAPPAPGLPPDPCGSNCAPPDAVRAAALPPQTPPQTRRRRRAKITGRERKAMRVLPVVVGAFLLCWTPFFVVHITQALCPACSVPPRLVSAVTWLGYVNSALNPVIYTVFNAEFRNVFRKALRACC
In short: (§1)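 Membranes from HEK293 cells stably expressing human D2LR, D3R or D4.4R; 20 μg/well protein (D2LR, D3R) or 30 μg/well (D4.4R); [3H]-N-methylspiperone 0.4 nM final; half-log dilutions in 30% DMSO, triplicate; 60 min RT; nonspecific 10 μM (+)-butaclamol.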

[5] = Metabolic stability in rat liver microsomes assessed as compound remaining at 10 uM in presence of NADPH regenerating system by LC-MS/MS analysis; format: ADME, Microsome
D(3) dopamine receptor = D(3) dopamine receptor (Homo sapiens, UniProt P35462); assay: Displacement of [3H]-N-methylspiperone from human D3 receptor expressed in HEK293 cell membranes measured after 60 mins by microbeta scintillation counting method; parameters: species or system Membrane; in short: as §1
[6] = Metabolic stability in rat liver microsomes assessed as compound remaining at 10 uM incubated for 60 mins in presence of NADPH regenerating system by LC-MS/MS analysis; format: ADME, Microsome; settings: 1 h
[7] = Displacement of [3H]-Nisoxetine from NET in Sprague-Dawley rat frontal cortex membrane after 180 mins by microbeta scintillation counting method; format: cell membranes
D(2) dopamine receptor = D(2) dopamine receptor (Homo sapiens, UniProt P14416); assay: Displacement of [3H]-N-methylspiperone from human D2L receptor expressed in HEK293 cell membranes measured after 60 mins by microbeta scintillation counting method; parameters: species or system Membrane; in short: as §1
D(2) dopamine receptor, sequence (P14416 whole entry): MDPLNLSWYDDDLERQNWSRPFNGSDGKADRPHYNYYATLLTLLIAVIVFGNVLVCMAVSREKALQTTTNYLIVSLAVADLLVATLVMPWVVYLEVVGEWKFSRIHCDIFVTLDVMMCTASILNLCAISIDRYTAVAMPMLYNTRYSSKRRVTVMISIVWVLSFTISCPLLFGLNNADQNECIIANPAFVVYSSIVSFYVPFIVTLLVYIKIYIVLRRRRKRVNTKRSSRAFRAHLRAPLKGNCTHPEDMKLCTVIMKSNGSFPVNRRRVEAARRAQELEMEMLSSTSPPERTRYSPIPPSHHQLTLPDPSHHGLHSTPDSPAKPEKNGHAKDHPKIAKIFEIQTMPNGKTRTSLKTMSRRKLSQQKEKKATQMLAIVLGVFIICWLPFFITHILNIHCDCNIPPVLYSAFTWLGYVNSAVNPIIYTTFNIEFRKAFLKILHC

Sigma non-opioid intracellular receptor 1, sequence (Q60492 whole entry): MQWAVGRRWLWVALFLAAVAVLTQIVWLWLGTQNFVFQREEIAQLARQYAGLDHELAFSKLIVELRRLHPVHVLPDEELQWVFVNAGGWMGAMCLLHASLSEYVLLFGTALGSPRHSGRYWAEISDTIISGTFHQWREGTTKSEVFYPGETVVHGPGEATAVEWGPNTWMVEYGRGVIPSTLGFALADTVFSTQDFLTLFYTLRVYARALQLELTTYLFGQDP
Sodium-dependent serotonin transporter, sequence (P31652 whole entry): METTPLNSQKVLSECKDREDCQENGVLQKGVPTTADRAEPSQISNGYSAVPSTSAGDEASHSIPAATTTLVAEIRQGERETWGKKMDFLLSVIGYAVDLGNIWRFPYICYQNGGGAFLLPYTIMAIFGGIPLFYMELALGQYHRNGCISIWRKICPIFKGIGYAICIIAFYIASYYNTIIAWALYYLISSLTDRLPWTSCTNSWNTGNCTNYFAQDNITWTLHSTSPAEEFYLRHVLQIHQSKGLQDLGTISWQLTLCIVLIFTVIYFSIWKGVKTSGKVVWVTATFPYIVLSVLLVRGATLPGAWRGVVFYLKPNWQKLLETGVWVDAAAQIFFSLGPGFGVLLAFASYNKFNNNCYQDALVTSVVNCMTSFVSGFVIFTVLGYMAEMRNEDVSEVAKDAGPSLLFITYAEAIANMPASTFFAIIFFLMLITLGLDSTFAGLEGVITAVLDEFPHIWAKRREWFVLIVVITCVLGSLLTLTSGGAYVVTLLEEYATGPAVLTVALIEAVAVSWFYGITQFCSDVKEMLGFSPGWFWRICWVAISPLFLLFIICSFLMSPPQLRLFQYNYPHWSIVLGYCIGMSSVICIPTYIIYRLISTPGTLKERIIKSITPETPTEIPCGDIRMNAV
D(3) dopamine receptor, sequence (P35462 whole entry): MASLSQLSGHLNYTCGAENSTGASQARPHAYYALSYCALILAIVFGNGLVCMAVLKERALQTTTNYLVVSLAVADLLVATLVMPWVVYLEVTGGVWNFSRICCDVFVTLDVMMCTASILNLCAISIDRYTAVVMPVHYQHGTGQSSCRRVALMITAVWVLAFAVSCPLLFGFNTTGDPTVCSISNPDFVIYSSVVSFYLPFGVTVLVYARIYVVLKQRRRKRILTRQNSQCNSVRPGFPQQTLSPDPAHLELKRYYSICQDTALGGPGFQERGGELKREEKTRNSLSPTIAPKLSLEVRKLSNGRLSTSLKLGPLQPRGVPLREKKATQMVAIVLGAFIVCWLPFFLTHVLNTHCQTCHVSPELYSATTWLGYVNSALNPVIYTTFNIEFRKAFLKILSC
Sodium-dependent dopamine transporter, sequence (P23977 whole entry): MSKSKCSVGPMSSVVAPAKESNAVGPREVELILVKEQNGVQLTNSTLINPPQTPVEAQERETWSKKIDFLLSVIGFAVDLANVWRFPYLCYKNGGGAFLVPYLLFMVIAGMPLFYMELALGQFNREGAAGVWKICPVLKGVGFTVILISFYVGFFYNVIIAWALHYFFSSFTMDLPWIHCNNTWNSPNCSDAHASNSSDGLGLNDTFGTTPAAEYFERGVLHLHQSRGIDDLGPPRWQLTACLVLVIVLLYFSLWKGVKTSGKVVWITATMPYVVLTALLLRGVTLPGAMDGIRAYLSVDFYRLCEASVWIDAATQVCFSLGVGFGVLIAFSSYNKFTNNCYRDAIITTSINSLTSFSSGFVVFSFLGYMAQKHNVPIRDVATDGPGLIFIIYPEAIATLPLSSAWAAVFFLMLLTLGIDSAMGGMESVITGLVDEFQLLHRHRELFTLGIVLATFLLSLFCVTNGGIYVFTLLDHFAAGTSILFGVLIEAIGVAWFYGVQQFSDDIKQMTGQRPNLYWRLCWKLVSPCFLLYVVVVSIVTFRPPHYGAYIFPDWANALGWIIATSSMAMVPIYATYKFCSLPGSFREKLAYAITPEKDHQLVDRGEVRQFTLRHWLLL

| SMILES | Ki [1] | Ratio Ki [2] | Ratio Ki (Rattus norvegicus) | Ki [3] | Ki [4] | Ki (D(4) dopamine receptor) | Stabilty [5] | Ki (D(3) dopamine receptor) | Stabilty [6] | Ki [7] | Ki (D(2) dopamine receptor) |
| --- | --- | --- | --- | --- | --- | --- | --- | --- | --- | --- | --- |
| Fc1ccc(C(SCCNC2CCN(Cc3ccc(C(F)(F)F)cc3)CC2)c2ccc(F)cc2)cc1 | 186 nM | – | – | – | – | – | – | – | – | – | – |
| Fc1ccc(C(SCCNC2CCN(Cc3ccccc3)CC2)c2ccc(F)cc2)cc1 | 3.81 nM | 0.12 | 12.4 | – | – | – | – | – | – | – | – |
| CN(CCSC(c1ccc(F)cc1)c1ccc(F)cc1)C1CCN(C(=O)c2ccccc2F)CC1 | 5.87 nM | 0.03 | 4.47 | 992 nM | 222 nM | – | – | – | – | – | – |
| OC(Cc1ccccc1)CN1CCC(NCCSC(c2ccc(F)cc2)c2ccc(F)cc2)CC1 (stereo unspecified) | 309 nM | – | – | – | 31.4 nM | 2200 nM | 100% | 691 nM | 74% | 585 nM | 4020 nM |
| [O-][S+](CCNC1CCN(CC(O)Cc2ccccc2)CC1)C(c1ccc(F)cc1)c1ccc(F)cc1 (stereo unspecified) | 351 nM | 3.82 | 6.53 | – | – | – | 100% | 5500 nM | 22% | – | 6610 nM |
| [O-][S+](CCN1CCN(CC(O)Cc2ccccc2)CC1)C(c1ccc(F)cc1)c1ccc(F)cc1 (stereo unspecified) | 41.6 nM | – | – | 12700 nM | 2.6 nM | – | – | – | – | – | – |
| O=C(c1cc2ccccc2o1)N1CCC(NCCSC(c2ccc(F)cc2)c2ccc(F)cc2)CC1 | 304 nM | – | – | – | – | – | – | – | – | – | – |
| NC(=O)C[S@+]([O-])C(c1ccc(F)cc1)c1ccc(F)cc1 | > 100000 nM | > 34 | 5.05 | 15000 nM | 2970 nM | – | – | – | – | – | – |
| Fc1ccc(C(SCCN2CCC(NCc3ccc(C(F)(F)F)cc3)CC2)c2ccc(F)cc2)cc1 | 162 nM | – | – | – | – | – | – | – | – | – | – |
| Fc1ccc(CN2CCC(NCCSC(c3ccc(F)cc3)c3ccc(F)cc3)CC2)cc1 | 13.3 nM | 0.52 | 10.9 | – | – | 980 nM | 100% | 911 nM | 70% | – | 2920 nM |
| Fc1ccc(C(SCCNC2CCN(Cc3ccc(Cl)cc3)CC2)c2ccc(F)cc2)cc1 | 45.5 nM | 1.15 | 9.04 | – | – | – | – | – | – | – | – |
| CN(CCSC(c1ccc(F)cc1)c1ccc(F)cc1)C1CCN(C(=O)c2ccc(F)cc2)CC1 | 7.11 nM | 0.04 | 12.8 | 2440 nM | 190 nM | – | – | – | – | – | – |
| Fc1ccc(C(SCCN2CCC(NCc3ccc(Cl)cc3)CC2)c2ccc(F)cc2)cc1 | 62.4 nM | 0.72 | 4.59 | – | – | – | – | – | – | – | – |
| CC(C)(C)C(=O)N1CCC(NCCSC(c2ccc(F)cc2)c2ccc(F)cc2)CC1 | 163 nM | – | – | – | – | 11900 nM | – | 3420 nM | – | – | 6070 nM |
| Fc1ccc(CNC2CCN(CCSC(c3ccc(F)cc3)c3ccc(F)cc3)CC2)cc1 | 41.4 nM | 0.74 | 4.79 | – | – | – | – | – | – | – | – |
| CC(O)CN1CCN(CCSC(c2ccc(F)cc2)c2ccc(F)cc2)CC1 (stereo unspecified) | 2.24 nM | – | – | 6800 nM | 37.8 nM | – | – | – | – | – | – |
| CC(C)N(CCSC(c1ccc(F)cc1)c1ccc(F)cc1)C1CCN(C(=O)c2ccccc2F)CC1 | 126 nM | 0.08 | 10.7 | 16300 nM | 1530 nM | – | – | – | – | – | – |
| CC(O)CN1[C@H](C)CN(CCSC(c2ccc(F)cc2)c2ccc(F)cc2)C[C@@H]1C (stereo partly specified) | – | 0.243 | 641 | – | – | – | – | 1470 nM | – | – | 11900 nM |
| O=C(c1ccccc1)N1CCC(NCCSC(c2ccc(F)cc2)c2ccc(F)cc2)CC1 | 2.03 nM | 0.45 | 62.8 | 283 nM | 4.51 nM | 4110 nM | 100% | 2510 nM | 7% | 920 nM | 2900 nM |
| Fc1ccc(C(SCCNC2CCN(Cc3cc4ccccc4o3)CC2)c2ccc(F)cc2)cc1 | 205 nM | 1.71 | 5.79 | 695 nM | 120 nM | – | – | – | – | – | – |
| CC(C)(C)CN1CCC(NCC[S+]([O-])C(c2ccc(F)cc2)c2ccc(F)cc2)CC1 (stereo unspecified) | 542 nM | 1.26 | 16.2 | – | – | – | – | – | – | – | – |

From ChEMBL document CHEMBL4706586, “Structure-activity relationships for a series of (Bis(4-fluorophenyl)methyl)sulfinylethyl-aminopiperidines and -piperidine amines at the dopamine transporter: Bioisosteric replacement of the piperazine improves metabolic stability” (Eur J Med Chem, 2020)
